High-throughput results deposited in PubChem BioAssay by Sanford-Burnham Center for Chemical Genomics.
SENP6 inh: inhibitors of human SENP6 protease; Recombinant SENP6 catalytic domain, aminoluciferin luminescence; inhibition, % at 10 µM; 330,000 tested, 1.8% active;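 active means inhibition above about 50% at the single tested dose, limit read from the data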;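 further: plate controls were DMSO wells with enzyme for no effect and DMSO wells lacking enzyme for full effect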
Target sequence (Q9GZR1 628-1112 limits assumed): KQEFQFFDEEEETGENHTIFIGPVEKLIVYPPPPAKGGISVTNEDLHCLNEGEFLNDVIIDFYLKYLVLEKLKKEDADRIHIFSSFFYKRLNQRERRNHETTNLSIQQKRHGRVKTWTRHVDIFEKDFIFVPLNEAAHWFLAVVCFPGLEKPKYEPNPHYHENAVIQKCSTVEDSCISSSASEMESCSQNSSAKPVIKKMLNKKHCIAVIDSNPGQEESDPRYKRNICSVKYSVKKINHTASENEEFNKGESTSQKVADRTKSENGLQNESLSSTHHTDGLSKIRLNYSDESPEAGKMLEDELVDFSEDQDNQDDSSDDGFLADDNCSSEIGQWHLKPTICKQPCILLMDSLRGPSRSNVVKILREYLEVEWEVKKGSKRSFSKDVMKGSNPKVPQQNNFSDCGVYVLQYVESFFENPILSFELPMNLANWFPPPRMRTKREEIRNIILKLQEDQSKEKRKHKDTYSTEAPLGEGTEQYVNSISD
Apaf-1 inh: human Apaf-1 inhibition. O14727. reconstituted apoptosome caspase-3 activity, DEVD-Rh110 fluorescence. inhibition, % at 20 µM. 330,000 tested, 0.71% active. AID 489030; active means inhibition of at least 40% at 20 µM;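 further: plate controls were DMSO wells for no effect and DEVD-CHO caspase inhibitor wells for full effect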
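Assay system: Apoptosome proteins | Medium: pH 7.5 Hepes buffer with CHAPS, BSA, DTT | Also added: Cytochrome c and DEVD-Rh110 substrate | Times: 30 min plus 50 min, RT | Detection: Rhodamine 110 fluorescence at Ex 480/Em 540 nm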
SENP7 block: SENP7 protease inhibition; recombinant SENP7, Z-RLRGG-aminoluciferin luminescence, 40 min; AID 434973; 330,000 tested, 1.5% active; inhibition, % at 5 µM;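 active means inhibition above about 50% at the single test dose, limit read from the data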;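 further: plate controls were DMSO with enzyme for no effect and no enzyme buffer wells for full effect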
UBC13 inh: blocks human UBC13 polyubiquitin chain formation; AID 485273; inhibition, % at 20 µM; 330,000 tested, 0.47% active; P61088; TR-FRET; in the data active means inhibition above about 45%, passing the limit was not always enough
SENP8 block-1: blocks the human protease SENP8. inhibition, % at 10 µM. Q96LD8. purified SENP8, Z-RLRGG-aminoluciferin cleavage, luminescence. 330,000 tested, 1.2% active; in the data active means inhibition above about 50%
SENP8 block-2: SENP8 (human) protease inhibition | AID 602440 | Q96LD8 | 360,000 tested, 0.64% active | recombinant SENP8, Nedd8 substrate fluorescence | inhibition, % at 20 µM; in the data active means inhibition mostly above about 40%, no sharp cut-off; inactive means mostly below about 27%
SENP8 confirm: human SENP8 inhibition, confirmed | 6,200 tested, 40% active | Recombinant SENP8, Z-RLRGG-aminoluciferin luminescence, 60 min | shares compounds with SENP7 block | inhibition, % at 12.5 µM;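 active means mean inhibition across replicates above about 50%, limit read from the data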
SENP6 confirm: human SENP6 inhibition, confirmed. AID 488915. shares compounds with SENP7 block. inhibition, % at 12.5 µM. recombinant SENP6, Z-RLRGG-aminoluciferin luminescence. 6,200 tested, 58% active
SENP7 confirm: confirmation of human SENP7 protease inhibitors; 6,200 tested, 69% active; recombinant SENP7, Z-RLRGG-aminoluciferin luminescence, 40 min; inhibition, % at 12.5 µM; shares compounds with SENP7 block
Casp3 SENP sel: caspase-3 inhibition (SENP selectivity assay); inhibition, % at 12.5 µM; AID 488918; shares compounds with SENP7 block; purified caspase-3, Z-DEVD-aminoluciferin luminescence, 60 min; 6,200 tested, 60% active;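 active means mean inhibition above about 50%, limit read from the data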;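 further: plate controls were enzyme with DMSO for no effect and wells without caspase-3 for full effect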
SENP luc ctr: interferes with luciferase luminescence in SENP counter-screen | 6,200 tested, 39% active | AID 488919 | Pre-incubated SENP8/Z-RLRGG-aminoluciferin, luciferase luminescence interference | shares compounds with SENP7 block | inhibition, % at 12.5 µM;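 active means mean inhibition above about 50% when retested at one dose, limit read from the data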;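 further: plate controls were DMSO wells with completed reaction for no effect and substrate without enzyme for full effect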
* marks the source's active call; other numbers are inactive results; i = inactive; x = no result given. In the library only some 3% were active in any assay of this set; here they are far more common.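 How the source made its calls, unless noted: active means mean inhibition above about 50% in the one-dose retest (limit read from the data); inactive means the rest.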

SMILES | SENP6 inh | Apaf-1 inh | SENP7 block | UBC13 inh | SENP8 block-1 | SENP8 block-2 | SENP8 confirm | SENP6 confirm | SENP7 confirm | Casp3 SENP sel | SENP luc ctr
CCOc1ccc(S(=O)(=O)N2CCCC(C(=O)N3CCN(c4ccccc4)CC3)C2)cc1 (centres undefined) | -3 | 28 | -4 | 1 | 8 | 4 | x | x | x | x | x
Cc1nc2ccc(C(=O)OCc3ccccc3Br)cc2nc1C | 67* | 14 | 56* | 5 | 47 | 10 | 15 | 12 | 44 | 13 | -4
COc1c(/C=N/NC(N)=S)c(C)nn1-c1ccccc1 | -1 | 2 | 9 | 4 | 70* | 0 | -20 | -14 | -8 | -7 | -8
O=C(/C=C/Nc1ccccc1)c1ccc(Oc2ncccn2)cc1 | 76* | -10 | 82* | -4 | 65* | -294 | 29 | 58* | 59* | 82* | 14
CCCSc1nc(N)c2c3c(sc2n1)CN(C)CC3 | 2 | 2 | 0 | 3 | 7 | i | x | x | x | x | x
Cc1cccc2c1cnn2C(=O)Nc1cc(F)ccc1F | 61* | 1 | 5 | 2 | 43 | 22 | 30 | 37 | 7 | 43 | 12
COc1ccc(-c2sc(Nc3ccc(F)c(F)c3F)nc2CCC(=O)NN)cc1 | -2 | 19 | 9 | 4 | 7 | 7 | x | x | x | x | x
O=C(O)c1ccccc1N=Nc1c(O)[nH]c2ccc([N+](=O)[O-])cc12 | 99* | 14 | 94* | -26 | 95* | 29 | 98* | 98* | 101* | 94* | 37
O=C1c2cc(Cl)ccc2OC2(CCNCC2)C12CC(c1ccccc1)=NO2 (centres undefined) | -4 | 25 | 14 | 42 | 0 | 17 | x | x | x | x | x
CCOc1ccc(N/C=C/C(=O)c2ccccc2)c([N+](=O)[O-])c1 | 98* | 10 | 101* | -87 | 97* | 34 | 94* | 95* | 80* | 97* | 13
O=C(NCc1cc(Cl)cc(Cl)c1)c1ccc2nc(COCCO)[nH]c2c1 | x | x | x | x | x | 9 | x | x | x | x | x
Cc1ccc(CNC(=O)c2ccc(COc3ccccc3)cc2)cc1 | 5 | 2 | 1 | -1 | 0 | 3 | x | x | x | x | x
O=C(/C=C/c1ccc(O)c(O)c1)c1ccccc1O | 14 | 3 | 97* | -61 | 97* | 20 | 11 | 101* | 103* | 95* | 99*
O=C(Nc1ncccc1Cl)c1cc2ccccc2o1 | 63* | 10 | 64* | 0 | 42 | 6 | 68* | 73* | 92* | 83* | 28
CC(C)(C)c1nnc(SCC(=O)Nc2ccc(N3CCCCC3)cc2)n1N | 0 | 4 | -4 | 6 | 6 | 25 | x | x | x | x | x
O=c1c2ccccc2sc2ccc(C#CC3(O)CCCCC3)cc12 | 98* | 25 | 97* | 14 | 96* | -260 | 97* | 99* | 102* | 97* | 44
N=C1/C(=C/c2ccc(-c3cccc(C(=O)O)c3)o2)C(=O)N=C2SC=C(c3ccccc3)N12 | 65* | 36 | 11 | -42 | 46 | -30 | 26 | -1 | -8 | 3 | 4
COc1ccc(-c2cc3c(=O)n(CC(=O)NCCCN4CCC(N5CCCCC5)CC4)ncn3n2)cc1 | -9 | 18 | 2 | 27 | 5 | -60 | x | x | x | x | x
CCN(Cc1ccncc1)C(=O)c1cc(COc2c(C)cccc2C)on1 | 1 | 13 | -3 | -2 | 0 | 4 | x | x | x | x | x
c1ccc(-c2nnc(-c3ccccc3)nn2)cc1 | 88* | -15 | 96* | 1 | 83* | 28 | 8 | 13 | 26 | 36 | 29
CC(C)CCN1C(=O)c2ccc(C(=O)Nc3ccccc3C(=O)O)cc2C1=O | 74* | 7 | -1 | 3 | 66* | 22 | 76* | 77* | 86* | 60* | 77*
